Assay outcomes from PubChem.
Mdm2 ligase inh – MDM2-luciferase reporter signal enhancers, primary screen, MDM2 E3 ligase inhibitor project, cell-based, luminescence, 1536-well. cell-based MDM2 ubiquitination luciferase reporter, 2 h; 0 = plate control, 100 = twice control, blank-subtracted. E3 ubiquitin-protein ligase Mdm2 (Homo sapiens), Q00987. actives 0.11% (n = 210,000). signal enhancement, % at 5 µM;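 active means signal enhancement of 30% or more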;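 further: luminescence tracks abundance of the self-degrading MDM2-luciferase fusion protein; higher signal means inhibition of MDM2 E3 ligase activity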
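Test system: mammalian cells stably expressing self-ubiquitinating, self-degrading MDM2 E3–luciferase fusion; Amount: 2000 cells in each well; Medium: DMEM; Schedule: 4 h settle plus 2 h compound, 37 °C; Technique: SteadyLite luciferase luminescence after 15 min room-temperature reagent incubation; Benchmarks: plate control and blank wells.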
PKD1 kinase inh – inhibitors of human PKD1 kinase, biochemical, fluorescence polarization; Serine/threonine-protein kinase D1 (Homo sapiens), Q15139; PKD1 kinase fluorescence polarization assay; inhibition, % (no concentration beside the values); actives 0.056% (n = 200,000); AID 797, 2007; in the data active means inhibition above about 50%
Hck-Nef inh – inhibitors of Nef-activated human Hck kinase, primary screen, biochemical, Z-Lyte FRET, 384-well, Hck-YEEI. Tyrosine-protein kinase HCK (Homo sapiens), P08631. Recombinant Hck-YEEI plus Nef, Z-Lyte FRET kinase assay. inhibition, % at 20 µM. actives 0.68% (n = 220,000). AID 463187, 2010;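 active means Hck-Nef kinase inhibition above about 50%, limit read from the data; inactive means inhibition below that limit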;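 further: 0% = DMSO with Hck plus Nef and 100% = Hck alone without Nef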
Rad51 HR inh – human RAD51 strand exchange inhibitors, primary screen, biochemical, fluorescence | AID 1385, 2008 | hRad51 DNA strand exchange, fluorescence dequenching | DNA repair protein RAD51 homolog 1 (Homo sapiens), Q06609 | inhibition, % at 10 µM | actives 0.085% (n = 200,000);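 active means inhibition above 40% at the single screening dose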;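 further: 0% = DMSO control wells and 100% = blanks with heterologous ssDNA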
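Material: Human Rad51 nucleoprotein filaments preassembled on unlabelled ssDNA | Also added: Labelled 47-mer dsDNA for strand exchange | Dosing: Single dose, 10 µM final compound | Schedule: 30-min compound preincubation and 15-min exchange, both room temperature | Technique: Fluorescence dequenching at 485/520 nm | Measure: Percent inhibition relative to plate controls and blanks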
H9c2 TAG inh – inhibitors of triacylglycerol accumulation, primary screen, cell-based, uHTS, fluorescence, H9c2; actives 0.66% (n = 230,000); H9c2 cells, Nile Red lipid (TAG) fluorescence; cells loaded with 200 µM oleic acid; inhibition, % at 12.5 µM;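 active means pattern-corrected inhibition of lipid staining of at least 50% with the nuclear-stain viability signal not falling by more than 50%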;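 further: 0% = DMSO wells and 100% = triacsin C control wells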
PERK inh – block of dimerizer-induced PERK translation repression, primary screen, PERK inhibitor project, CHO PERK-DD cells, SEAP luminescence, HTS | Eukaryotic translation initiation factor 2-alpha kinase 3 (Homo sapiens), Q9NZJ5 | CHO PERK-DD fusion, SEAP luminescence translation reporter | inhibition, % at 5.6 µM | actives 0.17% (n = 220,000) | AID 1416, 2008;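 active means inhibition above the mean inhibition of all tested compounds plus 3 SD, set separately per screening campaign, cut at about 2.9% in these data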;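 further: PERK kinase domain activated by AP20187 dimerizer at 100 nM; 0% = DMSO with dimerizer and 100% = rapamycin at 8.4 µM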
Hck Nef conf – retest of Hck:Nef kinase inhibitor hits, confirmation, biochemical, Z-Lyte FRET, 384-well, p-Tyr peptide counterscreen | shares compounds with Hck-Nef inh | Recombinant Hck-YEEI:Nef, Z-Lyte FRET kinase assay | calls only at 10 µM | actives 28% (n = 1,300) | AID 463188, 2010;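 active means average inhibition of at least 50%, with Z-scores no higher than 3 in both the phospho-tyrosine peptide and fluorescence counterscreens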
An asterisk follows results filed as active. A selection: hits, their analogues and other compounds. The true share with any hit is near 1.3%.

How did COc1ccc(-c2cc(C(F)F)n3ncc(C(=O)N4CCc5ccccc54)c3n2)cc1 do in these assays?
Mdm2 ligase inh: 2; PKD1 kinase inh: -6; Hck-Nef inh: 27; Rad51 HR inh: 2; PERK inh: 0

How did O=C(N=Nc1ccc(NOC(=O)c2ccccc2Br)cc1)c1ccccc1O do in these assays?
Mdm2 ligase inh: -44; PKD1 kinase inh: 1; Hck-Nef inh: 68*; Rad51 HR inh: -1; PERK inh: 0; Hck Nef conf: inactive

How did CC(C)[C@H](CO)Nc1nc(Nc2ccc(Cl)c(C(=O)O)c2)c2ncn(C(C)C)c2n1 do in these assays?
Mdm2 ligase inh: 7; Hck-Nef inh: 65*; Rad51 HR inh: -4; H9c2 TAG inh: 16; Hck Nef conf: active

What do the screens show for `C=CCN1C(=O)/C(=C2/Sc3ccccc3N2CC)SC1=S`?
H9c2 TAG inh: 1

Results for Clc1cccc(Cc2nn[nH]n2)c1 ?
Mdm2 ligase inh: 6; PKD1 kinase inh: -5; Hck-Nef inh: 4; Rad51 HR inh: 1; H9c2 TAG inh: 0; PERK inh: 1

How did O=C(NCCCN1CCOCC1)C(c1ccccc1)c1ccccc1 do in these assays?
H9c2 TAG inh: 10

Results for COc1ccc(OC)c(/C=N/NC(=O)CC(=O)NCc2ccccc2)c1 ?
Mdm2 ligase inh: -6; PKD1 kinase inh: 10; Hck-Nef inh: 56*; Rad51 HR inh: 1; H9c2 TAG inh: 1; PERK inh: 0; Hck Nef conf: inactive

What do the screens show for `COC(=O)C1=CN(c2cc(C)cc(C)c2)C=C(C(=O)OC)C1c1cccc(F)c1`?
H9c2 TAG inh: 11

How did Cc1cc2[nH]c3c(c[n+](C)c4ccccc34)c2cc1C do in these assays?
Mdm2 ligase inh: -3; PKD1 kinase inh: -4; Hck-Nef inh: 27; Rad51 HR inh: 34; H9c2 TAG inh: 127*; PERK inh: 0

What do the screens show for `O=C(Nc1cccc(S(=O)(=O)NC2=NCCC2)c1)c1cc(-c2ccco2)nc2ccccc12`?
Mdm2 ligase inh: 1; Hck-Nef inh: 87*; Rad51 HR inh: -6; H9c2 TAG inh: 3; PERK inh: 3.2*; Hck Nef conf: active

How did CCc1nc2c(OCC(=O)N3CCOCC3)cccn2c1N(C=O)Cc1ccccc1 do in these assays?
H9c2 TAG inh: -7

What do the screens show for `CS(=O)(=O)c1ccc(C(=O)OCC(=O)NC23CC4CC(CC(C4)C2)C3)cc1[N+](=O)[O-]`?
Mdm2 ligase inh: -12; PKD1 kinase inh: -10; Hck-Nef inh: 2; Rad51 HR inh: -8; PERK inh: 1

What do the screens show for `NC(=O)c1cccc(-c2cnc3c(Nc4cccc(OC(F)(F)C(F)F)c4)nccn23)c1`?
H9c2 TAG inh: 13

How did CC(C)n1cnc2c(Nc3cccc(Cl)c3)nc(NCCCO)nc21 do in these assays?
Mdm2 ligase inh: 15; Hck-Nef inh: 96*; Rad51 HR inh: -10; H9c2 TAG inh: 42; Hck Nef conf: active

What do the screens show for `CC1(C)O[C@@H]2C[C@H]3[C@@H]4CCC5=CC(=O)C=C[C@]5(C)[C@@]4(F)[C@@H](O)C[C@]3(C)[C@]2(C(=O)CO)O1`?
PKD1 kinase inh: 5; Hck-Nef inh: -3; Rad51 HR inh: 0; H9c2 TAG inh: 36; PERK inh: 2

Results for O=C(O)c1ccc(N2C(=O)/C(=C/c3ccc(-c4ccc([N+](=O)[O-])cc4)o3)C=C2c2ccccc2)cc1 ?
Mdm2 ligase inh: 0; PKD1 kinase inh: -2; Hck-Nef inh: 72*; Rad51 HR inh: -33; H9c2 TAG inh: -19; PERK inh: 0; Hck Nef conf: active

Results for O=C(CSc1nc2c([nH]c3ccccc32)c(=O)n1-c1ccccc1)N1CCOCC1 ?
Mdm2 ligase inh: 0; PKD1 kinase inh: 3; Hck-Nef inh: -3; Rad51 HR inh: -2; H9c2 TAG inh: 23; PERK inh: 1

How did CCOc1ccc(Cl)cc1-c1cc(C(=O)NCC2CCCCC2)[nH]n1 do in these assays?
H9c2 TAG inh: -10

How did Cc1cc[n+](-c2ccccc2)c2ccccc12 do in these assays?
Mdm2 ligase inh: -21; PKD1 kinase inh: -4; Hck-Nef inh: -34; Rad51 HR inh: -3; H9c2 TAG inh: -55; PERK inh: 0

How did Cc1ccc(-n2ncc(Br)c(Br)c2=O)cc1 do in these assays?
Mdm2 ligase inh: -17; PKD1 kinase inh: 7; Hck-Nef inh: -2; Rad51 HR inh: 6; H9c2 TAG inh: 66*; PERK inh: 0

Results for C=CCN1C(=O)N/C(=C/c2ccc(N3CCOCC3)o2)C1=O ?
Mdm2 ligase inh: 4; PKD1 kinase inh: -10; Hck-Nef inh: 2; Rad51 HR inh: -15; PERK inh: 0

How did Cc1cc(C)c2nc(SCC(=O)N3CC(=O)Nc4ccccc43)c(C#N)cc2c1 do in these assays?
Mdm2 ligase inh: -11; PKD1 kinase inh: -6; Hck-Nef inh: 11; H9c2 TAG inh: 54*; PERK inh: 0

How did COc1ccc(CNC(=O)CCNS(=O)(=O)c2cccc3nsnc23)cc1 do in these assays?
Mdm2 ligase inh: -11; PKD1 kinase inh: 0; Hck-Nef inh: 154*; Rad51 HR inh: 4; H9c2 TAG inh: 1; PERK inh: 1; Hck Nef conf: inactive

How did CC1=NN(c2cccc(C(=O)O)c2)C(=O)/C1=C\C=C/c1ccccc1 do in these assays?
Mdm2 ligase inh: 31*; PKD1 kinase inh: -3; Hck-Nef inh: 59*; Rad51 HR inh: 9; PERK inh: 1; Hck Nef conf: inactive

Results for CC12CCC(C(=O)Nc3nc4ccc(Br)cc4s3)(OC1=O)C2(C)C (stereo unspecified) ?
Mdm2 ligase inh: -35; PKD1 kinase inh: 2; Hck-Nef inh: -16; PERK inh: -1

How did CC(C)N(C(=O)COC(=O)c1ccccc1C(=O)c1ccc(Cl)c([N+](=O)[O-])c1)C(C)C do in these assays?
Mdm2 ligase inh: -9; PKD1 kinase inh: 5; Hck-Nef inh: 1; Rad51 HR inh: 5; H9c2 TAG inh: 20; PERK inh: 0
